What was measured:
[1] = (§1) Cytotoxicity against human MT2 cells incubated for 4 days by XTT assay; type: cell-based; settings: MT2 cells
Summary of the method: (§2)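 Run alongside the MT-2 multicycle infection assay. Compound at graded concentrations mixed with an equal volume of MT-2 cells (10^5 cells/ml). Medium replaced next day and culture continued four days.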

[2] = tested on: Human immunodeficiency virus 1; experiment: Antiviral activity against HIV1 3B infected in human MT2 cells assessed as inhibition of p24 antigen production pretreated with virus for 30 mins followed by 4 days incubation with cells by sandwich ELISA based multicycle infection assay; type: functional, cell-based
Summary of the method: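 MT-2 cells were infected with HIV-1 IIIB at 100 TCID50 and preincubated 30 min with graded compound concentrations. Medium was replaced next day. Supernatants were collected 4 days post-infection, lysed with equal volume 5% Triton X-100, and p24 was measured by sandwich ELISA. IC50 came from percent inhibition of p24.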

[3] = (§3) Cytotoxicity against human TZM-bl cells incubated for 3 days by XTT assay; type: cell-based; settings: TZM-bl cells
Summary of the method: (§4)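 TZM-bl cells, 1 x 10^4/well, cultured overnight at 37 °C. Compounds added at graded concentrations for three days.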

[4] = tested on: Human immunodeficiency virus 1; experiment: Antiviral activity against X4 tropic HIV1 HXB2 infected in human TZM-bl cells pretreated with virus for 30 mins followed by 3 days incubation with cells by luciferase reporter gene based single cycle infection assay; type: functional, cell-based
Summary of the method: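 TZM-bl cells (1 x 10^4/well) were cultured overnight at 37 °C. HXB2-Env pseudovirus was preincubated 30 min with graded compound concentrations, then added to the cells for 3 days. Cells were washed and lysed, and luciferase was read. IC50 came from percent inhibition.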

MT2 = experiment: as §1; type: cell-based; settings: mt2, 96 h, 96 h; summary of the method: as §2
TZM = experiment: as §3; type: cell-based; settings: tzm, 72 h; summary of the method: as §4
[5] = Human immunodeficiency virus 1, 3B, MT2
[6] = Human immunodeficiency virus 1, HXB2, TZM-bl

| SMILES | CC50 at 96 h [1] [µM] | IC50 [2, 5] [µM] | CC50 at 72 h [3] [µM] | IC50 [4, 6] [µM] | CC50 (MT2) [µM] | IC50 [2] [µM] | CC50 (TZM) [µM] | IC50 [4] [µM] |
| --- | --- | --- | --- | --- | --- | --- | --- | --- |
| Cc1nc(C(CN(C)C)NC(=O)c2ccc(-c3ccc(Cl)cc3)[nH]2)sc1CO (centres undefined) | > 40 | > 40 | > 40 | > 40 |  |  |  |  |
| Cc1nc(C(CN)NC(=O)c2cnc(-c3ccc(Cl)cc3)[nH]2)sc1CO (centres undefined) | > 51 | > 26 | > 51 | > 51 |  |  |  |  |
| Cc1ccc(-c2ccc(C(=O)NC(CN(C)C)c3nc(C)c(CO)s3)[nH]2)cc1F (centres undefined) | > 40 | > 20 | > 40 | > 40 |  |  |  |  |
| COc1ccc(-c2ccc(C(=O)NC(CN)c3ncc(CO)s3)[nH]2)cc1OC (centres undefined) | > 50 | > 50 | > 50 | > 50 |  |  |  |  |
| Cc1nc(C(CN)NC(=O)c2ccc(-c3ccc(F)c(F)c3)[nH]2)sc1CO (stereo in doubt; 25A) | 61.2 | 6 | 57.3 | 3.4 |  |  |  |  |
| Cc1nc(C(CN)NC(=O)c2ccc(-c3ccc(F)c(F)c3)[nH]2)sc1CO (stereo in doubt; 25B) |  |  |  |  | 64.6 | 4.8 | 58.6 |  |
| Cc1nc(C(CN)NC(=O)c2ccc(-c3ccc(Cl)cc3)n2C)sc1CO (stereo in doubt; 26A) | 26.6 | > 25 | 36.7 | 25.8 |  |  |  |  |
| Cc1nc(C(CN)NC(=O)c2ccc(-c3ccc(Cl)cc3)n2C)sc1CO (stereo in doubt; 26B) |  |  |  |  | 32.1 |  | 35.8 | 26 |
| Cc1cc(-c2ccc(Cl)cc2)[nH]c1C(=O)NC(CN)c1nc(C)c(CO)s1 (stereo in doubt; 27A) | 20.2 | 3.9 | 26.4 | 1.1 |  |  |  |  |
| Cc1cc(-c2ccc(Cl)cc2)[nH]c1C(=O)NC(CN)c1nc(C)c(CO)s1 (stereo in doubt; 27B) |  |  |  |  | 24.9 | 4.1 | 27.2 | 2.2 |
| Cc1cc(C(=O)NC(CN)c2nc(C)c(CO)s2)[nH]c1-c1ccc(Cl)cc1 (stereo in doubt; 28A) |  | 5.3 |  | 3.6 | 18 |  | 22.2 |  |
| Cc1cc(C(=O)NC(CN)c2nc(C)c(CO)s2)[nH]c1-c1ccc(Cl)cc1 (stereo in doubt; 28B) |  |  |  |  | 4.1 | 6.1 | 5.2 |  |
| COc1cc(C(=O)NC(CN)c2nc(C)c(CO)s2)[nH]c1-c1ccc(Cl)cc1 (stereo in doubt; 29A) | 25 | > 24 | 25.4 | 22.2 |  |  |  |  |
| COc1cc(C(=O)NC(CN)c2nc(C)c(CO)s2)[nH]c1-c1ccc(Cl)cc1 (stereo in doubt; 29B) |  |  |  |  | 15.7 |  | 16.4 | 16.9 |
| Cc1nc(C(CN)NC(=O)c2ncc(-c3ccc(Cl)cc3)[nH]2)sc1CO (stereo in doubt; 30A) | > 51 | > 26 | > 51 | 51 |  |  |  |  |
| Cc1nc(C(CN)NC(=O)c2ncc(-c3ccc(Cl)cc3)[nH]2)sc1CO (stereo in doubt; 30B) |  |  |  |  |  |  |  | 35 |
| CNCC(NC(=O)c1ccc(-c2ccc(Cl)cc2)[nH]1)c1nc(C)c(CO)s1 (stereo in doubt; 41A) | 27.2 | 5.5 | 28.4 |  |  |  |  |  |
| CNCC(NC(=O)c1ccc(-c2ccc(Cl)cc2)[nH]1)c1nc(C)c(CO)s1 (stereo in doubt; 41B) |  |  |  |  | 26.4 | 3.1 | 31.7 |  |
| CNCC(NC(=O)c1ccc(-c2ccc(Cl)c(F)c2)[nH]1)c1nc(C)c(CO)s1 (stereo in doubt; 42A) | 21.7 | 2.4 | 20.6 | 1.6 |  |  |  |  |
| CNCC(NC(=O)c1ccc(-c2ccc(Cl)c(F)c2)[nH]1)c1nc(C)c(CO)s1 (stereo in doubt; 42B) |  |  |  |  | 18.1 | 2 | 21.3 |  |
| CNCC(NC(=O)c1ccc(-c2ccc(C)c(F)c2)[nH]1)c1nc(C)c(CO)s1 (stereo in doubt; 43A) | 34.4 | 1.1 | 33.5 |  |  |  |  |  |
| CNCC(NC(=O)c1ccc(-c2ccc(C)c(F)c2)[nH]1)c1nc(C)c(CO)s1 (stereo in doubt; 43B) |  |  |  |  | 30.6 | 0.95 | 34.2 | 1.6 |
| Cc1nc(C(CN(C)C)NC(=O)c2ccc(-c3ccc(Cl)c(F)c3)[nH]2)sc1CO (stereo in doubt; 45A) | > 40 | > 20 | > 40 | 16.7 |  |  |  |  |

| SMILES | CC50 at 96 h [1] [µM] | IC50 [2, 5] [µM] | CC50 at 72 h [3] [µM] | IC50 [4, 6] [µM] | CC50 (MT2) [µM] | IC50 [2] [µM] | CC50 (TZM) [µM] | IC50 [4] [µM] |
| --- | --- | --- | --- | --- | --- | --- | --- | --- |
| Cc1nc(C(CN(C)C)NC(=O)c2ccc(-c3ccc(Cl)c(F)c3)[nH]2)sc1CO (stereo in doubt; 45B) |  |  |  |  |  | 19.2 |  | 19 |
| Cc1nc(C(CCN)NC(=O)c2ccc(-c3ccc(F)c(Cl)c3)[nH]2)sc1CO (stereo in doubt; 62A) | 25.1 | 7.8 | 25.5 | 6.6 |  |  |  |  |
| Cc1nc(C(CCN)NC(=O)c2ccc(-c3ccc(F)c(Cl)c3)[nH]2)sc1CO (stereo in doubt; 62B) |  |  |  |  | 24.9 | 9.3 | 24.5 | 8 |
| Cc1cc(-c2ccc(C(=O)NC(CCN)c3nc(C)c(CO)s3)[nH]2)ccc1F (stereo in doubt; 63A) | 35.8 | 1.8 | 33 | 5.7 |  |  |  |  |
| Cc1cc(-c2ccc(C(=O)NC(CCN)c3nc(C)c(CO)s3)[nH]2)ccc1F (stereo in doubt; 63B) |  |  |  |  | 34.7 | 3 | 38.2 | 7.8 |
| CNCCC(NC(=O)c1ccc(-c2cccc(Cl)c2)[nH]1)c1nc(C)c(CO)s1 (stereo in doubt; 64A) | 25.1 | 7.8 | 23 | 6.3 |  |  |  |  |
| CNCCC(NC(=O)c1ccc(-c2ccc(F)c(Cl)c2)[nH]1)c1nc(C)c(CO)s1 (stereo in doubt; 65A) | 22.6 | 3.9 | 22 |  |  |  |  | 1.5 |
| CNCCC(NC(=O)c1ccc(-c2ccc(F)c(Cl)c2)[nH]1)c1nc(C)c(CO)s1 (stereo in doubt; 65B) |  |  |  |  | 24.2 | 5.7 | 22.3 | 4.6 |
| CNCCC(NC(=O)c1ccc(-c2ccc(F)c(C)c2)[nH]1)c1nc(C)c(CO)s1 (stereo in doubt; 66A) | 25.9 | 4.1 | 38.9 | 4.1 |  |  |  |  |
| CNCCC(NC(=O)c1ccc(-c2ccc(F)c(C)c2)[nH]1)c1nc(C)c(CO)s1 (stereo in doubt; 66B) |  |  |  |  | 25.3 | 5 | 36.4 | 4.9 |
| Cc1nc(C(CCN(C)C)NC(=O)c2ccc(-c3cccc(Cl)c3)[nH]2)sc1CO (stereo in doubt; 67A) | 26 | 13.8 | 29.4 | 10.4 |  |  |  |  |
| Cc1nc(C(CCN(C)C)NC(=O)c2ccc(-c3ccc(F)c(Cl)c3)[nH]2)sc1CO (stereo in doubt; 68A) | 19.1 | 3.7 | 21.3 | 1.5 |  |  |  |  |
| Cc1nc(C(CCN(C)C)NC(=O)c2ccc(-c3ccc(F)c(Cl)c3)[nH]2)sc1CO (stereo in doubt; 68B) |  |  |  |  | 22 | 4.4 | 22 | 1.8 |
| Cc1cc(-c2ccc(C(=O)NC(CCN(C)C)c3nc(C)c(CO)s3)[nH]2)ccc1F (stereo in doubt; 69A) | 25.1 | 2.1 | 23.7 |  |  |  |  | 1.9 |
| NCC(NC(=O)c1ccc(-c2ccc(Cl)cc2)[nH]1)c1ncc(CO)s1 (stereo in doubt; 81A) | 35.6 | 1.4 | 38 | 1.3 |  |  |  |  |
| NCC(NC(=O)c1ccc(-c2ccc(Cl)c(F)c2)[nH]1)c1ncc(CO)s1 (stereo in doubt; 82A) | 32 | 0.94 | 37.4 | 1.1 |  |  |  |  |
| Cc1ccc(-c2ccc(C(=O)NC(CN)c3ncc(CO)s3)[nH]2)cc1F (stereo in doubt; 83A) | 35.2 |  | 39.2 |  |  | 1.6 |  |  |
| NCC(NC(=O)c1ccc(-c2cc(F)c(Cl)c(F)c2)[nH]1)c1ncc(CO)s1 (stereo in doubt; 84B) |  |  |  |  | 17.4 | 0.97 | 20.6 |  |
| CNCC(NC(=O)c1ccc(-c2ccc(Cl)c(F)c2)[nH]1)c1ncc(CO)s1 (stereo in doubt; 86A) | 18.4 | 3.9 | 17.4 | 1.4 |  |  |  |  |
| CNCC(NC(=O)c1ccc(-c2ccc(C)c(F)c2)[nH]1)c1ncc(CO)s1 (stereo in doubt; 87A) | 26.6 |  | 22.3 | 2 |  | 4.4 |  |  |
| CNCC(NC(=O)c1ccc(-c2cc(F)c(Cl)c(F)c2)[nH]1)c1ncc(CO)s1 (stereo in doubt; 88A) | 14 | 0.36 | 10.4 | 0.36 |  |  |  |  |
| CNCC(NC(=O)c1ccc(-c2cc(F)c(Cl)c(F)c2)[nH]1)c1ncc(CO)s1 (stereo in doubt; 88B) |  |  |  |  | 11.9 |  | 13.9 | 0.42 |

From ChEMBL document CHEMBL4007461, “Synthesis, Antiviral Potency, in Vitro ADMET, and X-ray Structure of Potent CD4 Mimics as Entry Inhibitors That Target the Phe43 Cavity of HIV-1 gp120” (J Med Chem, 2017)
